From ChEMBL document CHEMBL4364291, “Benzylideneacetone Derivatives Inhibit Osteoclastogenesis and Activate Osteoblastogenesis Independently Based on Specific Structure-Activity Relationship” (J Med Chem, 2019)
Activity calls are given as the source filed them. The calls are words filed in the database; no cut-off is given here.

Key:
[1] = tested on: MC3T3-E1; experiment: Osteo-blastogenic activity in mouse MC3T3-E1 cells assessed as stimulation of ALP activity at 50 uM supplemented with fresh medium every 3 to 4 days and measured after 14 days relative to control; type: functional
Outline: (§1)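 MC3T3-E1 subclone 4 osteoblastic cells were grown in α-MEM at 37 °C under 5% CO2 with compound present during differentiation. ALP activity was read 14 d after induction and expressed as % of untreated cells. Values are mean ± SD of three independent experiments.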

[2] = Inhibition of M-CSF/RANKL-induced osteoclast differentiation in C57BL/6 mouse bone marrow macrophage assessed as reduction in multinucleated TRAP+ cells incubated for 6 days with fresh media replacement on day 3 and measured on day 6 by TRAP staining-based microscopic analysis; type: functional, cell-based; details: C57BL/6, BMDM
Outline: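 BMM came from femur and tibia marrow of 5–8-week-old male C57BL/6 mice and were purified over lymphocyte separation medium. Cells, 1 × 10^5 per well, were grown in α-MEM/10% FBS with M-CSF (60 ng/mL) and RANKL (150 ng/mL) for 6 d, medium changed day 3. Compound range was 0.01−100 μM. TRAP+ multinucleated cells were counted on day 6.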

[3] = tested on: MC3T3-E1; experiment: Osteo-blastogenic activity in mouse MC3T3-E1 cells assessed as stimulation of ALP activity at 10 uM supplemented with fresh medium every 3 to 4 days and measured after 14 days relative to control; type: functional; outline: as §1
[4] = tested on: Mus musculus; experiment: Antiosteoporotic activity in ddY mouse model of OVX-induced osteoporosis assessed as increase in trabecular thickness in femur bone at 10 mg/kg, po administered once daily via gavage for 4 weeks by microcomputed tomographic analysis; type: functional, organism-based
Outline: (§2)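 Female ddY mice were ovariectomized. Oral gavage began 1 week after surgery and ran once daily for 28 d. Vehicle was 300 μL PBS containing 0.5% (v/v) DMSO, also given to sham and OVX controls. Mice were then euthanized and femur and tibia fixed for CT imaging. Values are mean ± SD of four mice.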

[5] = tested on: Mus musculus; experiment: Antiosteoporotic activity in ddY mouse model of OVX-induced osteoporosis assessed as increase in new bone volume in femur bone at 10 mg/kg, po administered once daily via gavage for 4 weeks by microcomputed tomographic analysis; type: functional, organism-based; outline: as §2
[6] = Toxicity in ddY mouse model of OVX-induced osteoporosis assessed as increase in body weight at 10 mg/kg, po administered once daily via gavage for 4 weeks measured 5 weeks post OVX-challenge; type: organism-based; details: in vivo, 840 h
Outline: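 Dosing of ddY mice began one week after ovariectomy: compound in 300 μL of 0.5% (v/v) DMSO-containing PBS by gavage once daily for 28 d. OVX and sham controls received vehicle. Body weight was compared with sham control 5 weeks after OVX.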

[7] = tested on: BMDM; experiment: Effect on NFkappaB expression in M-CSF induced C57BL/6 mouse bone marrow macrophages at 10 uM measured over 5 days by Western blot analysis; type: functional, cell-based
Outline: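 C57BL/6 BMM were proliferated with M-CSF alone without RANKL and treated at 0.5 or 10 μM. NF-κB expression was followed over time by Western blot.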

[8] = tested on: BMDM; experiment: Inhibition of RANKL-induced osteoclastogenesis in C57BL/6 mouse bone marrow macrophages assessed as increase in NFkappaB expression at 10 uM measured over 5 days by Western blot analysis; type: functional, cell-based
Outline: (§3)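 C57BL/6 BMM were grown with M-CSF plus RANKL over the course of osteoclastogenesis, treated at 0.5 or 10 μM. NF-κB and NFATc1 were followed by Western blot. The negative control was M-CSF only.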

[9] = tested on: Mus musculus; experiment: Antiosteoporotic activity in ddY mouse model of OVX-induced osteoporosis assessed as increase in cross-sectional thickness in femur bone at 10 mg/kg, po administered once daily via gavage for 4 weeks by microcomputed tomographic analysis; type: functional, organism-based; outline: as §2
[10] = tested on: HCT-116; experiment: Antiproliferative activity against human HCT116 cells after 24 hrs by MTT assay; type: functional; details: HCT-116, 24 h, read-out: LD50 (the source's name)
Outline: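 Cells were maintained in DMEM at 37 °C under 5% CO2. Growth and survival were estimated by MTT assay, and the value is reported as LD50.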

[11] = tested on: Mus musculus; experiment: Antiosteoporotic activity in ddY mouse model of OVX-induced osteoporosis assessed as increase in ratio of bone volume/trabecular volume in femur bone at 10 mg/kg, po administered once daily via gavage for 4 weeks by microcomputed tomographic analysis; type: functional, organism-based; outline: as §2
[12] = tested on: Mus musculus; experiment: Antiosteoporotic activity in ddY mouse model of OVX-induced osteoporosis assessed as increase in trabecular number in femur bone at 10 mg/kg, po administered once daily via gavage for 4 weeks by microcomputed tomographic analysis; type: functional, organism-based; outline: as §2
[13] = tested on: BMDM; experiment: Inhibition of RANKL-induced osteoclastogenesis in C57BL/6 mouse bone marrow macrophages assessed as reduction in NFATc1 expression at 10 uM measured over 5 days by Western blot analysis; type: functional, cell-based; outline: as §3
[14] = tested on: Mus musculus; experiment: Antiosteoporotic activity in ddY mouse model of OVX-induced osteoporosis assessed as reduction in trabecular separation in femur bone at 10 mg/kg, po administered once daily via gavage for 4 weeks by microcomputed tomographic analysis; type: functional, organism-based; outline: as §2
[15] = tested on: Mus musculus; experiment: Antiosteoporotic activity in ddY mouse model of OVX-induced osteoporosis assessed as increase in femur bone mineral density at 10 mg/kg, po administered once daily via gavage for 4 weeks by microcomputed tomographic analysis; type: functional, organism-based; outline: as §2
[16] = Cytotoxicity against mouse RAW264.7 cells after 24 hrs by MTT assay; type: cell-based; details: read-out: LD50
Outline: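 RAW264.7 macrophages (preosteoclast line) were kept in DMEM at 37 °C under 5% CO2 and tested without RANKL. MTT read-out of growth and survival, expressed as LD50.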

[17] = tested on: BMDM; experiment: Suppression of NFATc1 expression in M-CSF induced C57BL/6 mouse bone marrow macrophages at 10 uM measured over 5 days by Western blot analysis; type: functional, cell-based
Outline: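 C57BL/6 BMM were kept proliferating with M-CSF in the absence of RANKL and treated with compound (0.5 or 10 μM). NFATc1 expression was followed over the culture period by Western blot.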

[18] = tested on: MC3T3-E1; experiment: Osteo-blastogenic activity in mouse MC3T3-E1 cells assessed as stimulation of ALP activity at 1 uM supplemented with fresh medium every 3 to 4 days and measured after 14 days relative to control; type: functional; outline: as §1
[19] = biological target: Isopentenyl-diphosphate Delta-isomerase 1 (Rattus norvegicus, UniProt O35760); experiment: Inhibition of isopentenyl diphosphate isomerase in Sprague-Dawley rat liver S100 fraction preincubated for 10 min followed by MVA addition by HPLC analysis
Chain of Isopentenyl-diphosphate Delta-isomerase 1 (O35760 whole entry): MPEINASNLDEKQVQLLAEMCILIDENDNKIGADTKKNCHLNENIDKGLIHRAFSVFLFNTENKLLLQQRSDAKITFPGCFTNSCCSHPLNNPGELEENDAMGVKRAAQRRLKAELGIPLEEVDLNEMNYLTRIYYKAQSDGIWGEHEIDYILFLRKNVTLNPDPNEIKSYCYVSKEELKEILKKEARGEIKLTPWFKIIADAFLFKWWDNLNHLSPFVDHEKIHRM

Row | SMILES | Activity [1] [%] | IC50 [2] [µM] | Activity [3] [%] | further results
1 | C=CCOc1ccc(/C=C/C(C)=O)cc1O | 140 | 18 | 120 | –
2 | O=C(/C=C/c1ccc(O)c(O)c1)O[C@@H]1C[C@@](O)(C(=O)O)C[C@@H](O)[C@@H]1O | 170 | 48 | 120 | –
3 | O=C(O)/C=C/c1ccc(O)c(O)c1 [CAFFEIC ACID] | 130 | 41 | 120 | –
4 | CC(=O)/C=C/c1ccc(C)c(O)c1 | 130 | 5.9 | 100 | –
5 | CC(=O)/C=C/c1ccc(OC(C)C)c(O)c1 | 94 | 24 | 100 | –
6 | COC(=O)Cc1ccc(O)c(O)c1 | 130 | 80 | 100 | –
7 | O=C(O)Cc1ccc(O)c(O)c1 [3,4-DIHYDROXYPHENYLACETIC ACID] | 170 | 75 | 120 | –
8 | COC(=O)c1ccc(O)c(O)c1 [METHYL PROTOCATECHUATE] | 100 | 78 | 110 | –
9 | NC(=O)/C=C/c1ccc(F)c(O)c1 | 120 | 25 | 110 | –
10 | CC(=O)/C=C/c1ccc(F)c(O)c1 | 100 | 15 | 100 | –
11 | O=C(O)/C=C/c1ccccc1 [CINNAMIC ACID] | 110 | > 100 | 100 | –
12 | CC(=O)/C=C/c1ccc(OCc2ccccc2)c(O)c1 | 140 | 19 | 130 | –
13 | O=C(/C=C/c1ccc(O)c(O)c1)O[C@@H]1C[C@](O)(C(=O)O)C[C@@H](O)[C@H]1O [CHLOROGENIC ACID] | 150 | 86 | 110 | –
14 | COc1cc(/C=C/C(C)=O)ccc1O [DEHYDROZINGERONE] | 600 | 7.5 | 110 | Activity [4]: Active; Activity [5]: Active; Activity [6]: Toxic; Activity [7]: inactive; inhibition [8]: Active; Activity [9]: Active; CC50 [10]: 310 µM; Activity [11]: Active; Activity [12]: Active; inhibition [13]: Active; Activity [14]: Active; Activity [15]: Active; CC50 at 24 h [16]: > 5 mM; Activity [17]: Active
15 | O=C(O)c1ccc(O)c(O)c1 [PROTOCATECHUIC ACID] | 140 | 89 | 100 | –
16 | O=C(O)Cc1ccccc1 [PHENYLACETIC ACID] | 110 | > 100 | 120 | –
17 | CC[C@H](C)[C@H](NC(=O)[C@H](CCC(=O)O)NC(=O)[C@H](CO)NC(=O)[C@@H](NC(=O)[C@@H](N)CO)C(C)C)C(=O)N[C@@H](CCC(N)=O)C(=O)N[C@@H](CC(C)C)C(=O)N[C@@H](CCSC)C(=O)N[C@@H](Cc1cnc[nH]1)C(=O)N[C@@H](CC(N)=O)C(=O)N[C@@H](CC(C)C)C(=O)NCC(=O)N[C@@H](CCCCN)C(=O)N[C@@H](Cc1cnc[nH]1)C(=O)N[C@@H](CC(C)C)C(=O)N[C@@H](CC(N)=O)C(=O)N[C@@H](CO)C(=O)N[C@@H](CCSC)C(=O)N[C@@H](CCC(=O)O)C(=O)N[C@@H](CCCNC(=N)N)C(=O)N[C@H](C(=O)N[C@@H](CCC(=O)O)C(=O)N[C@@H](Cc1c[nH]c2ccccc12)C(=O)N[C@@H](CC(C)C)C(=O)N[C@@H](CCCNC(=N)N)C(=O)N[C@@H](CCCCN)C(=O)N[C@@H](CCCCN)C(=O)N[C@@H](CC(C)C)C(=O)N[C@@H](CCC(N)=O)C(=O)N[C@@H](CC(=O)O)C(=O)N[C@H](C(=O)N[C@@H](Cc1cnc[nH]1)C(=O)N[C@@H](CC(N)=O)C(=O)N[C@@H](Cc1ccccc1)C(=O)O)C(C)C)C(C)C [TERIPARATIDE] | – | – | – | Activity [18]: 140%
18 | CC(=O)/C=C/c1ccc(O)c(F)c1 | 100 | 8.3 | 100 | –
19 | CC(=O)/C=C/c1ccc(O)cc1 | 150 | 32 | 110 | –
20 | NCCCC(O)(P(=O)(O)O)P(=O)(O)O [ALENDRONATE SODIUM] | – | 3.7 | – | IC50 [19]: 1700 nM; Activity [4]: inactive; Activity [5]: Active; Activity [9]: Active; Activity [11]: Active; Activity [12]: Active; Activity [14]: Active; Activity [15]: Active
21 | Cc1ccc(/C=C/C(N)=O)cc1O | 120 | 15 | 110 | –
22 | O=Cc1ccc(O)c(O)c1 [PROTOCATECHUALDEHYDE] | 140 | 15 | 110 | –
